Active and inactive are the calls of the source. No cut-off for these calls is given here.
Columns and labels:
[1] = target: T1, Signal peptide peptidase-like 2A (Mus musculus, UniProt Q9JJF9); assay: Inhibition of SPPL2a in Balb/c mouse A20 cells assessed as […] in CD74/p8 NTF accumulation incubated for overnight by Western blot analysis; assay type: cell-based
T1 sequence (Q9JJF9 whole entry): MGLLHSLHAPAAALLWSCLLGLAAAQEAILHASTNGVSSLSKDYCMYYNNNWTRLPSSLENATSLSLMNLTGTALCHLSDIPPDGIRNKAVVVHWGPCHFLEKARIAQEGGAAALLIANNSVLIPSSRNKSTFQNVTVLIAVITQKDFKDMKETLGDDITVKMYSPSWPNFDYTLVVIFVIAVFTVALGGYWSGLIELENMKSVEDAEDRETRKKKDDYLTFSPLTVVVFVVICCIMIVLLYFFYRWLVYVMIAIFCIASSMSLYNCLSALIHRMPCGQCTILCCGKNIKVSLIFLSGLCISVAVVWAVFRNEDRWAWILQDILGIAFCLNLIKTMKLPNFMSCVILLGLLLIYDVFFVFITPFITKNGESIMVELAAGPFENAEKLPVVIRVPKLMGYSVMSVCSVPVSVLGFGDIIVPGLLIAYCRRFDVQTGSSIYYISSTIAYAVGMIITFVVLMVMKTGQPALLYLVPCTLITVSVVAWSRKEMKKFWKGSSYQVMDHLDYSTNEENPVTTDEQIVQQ
Procedure, shortened: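 Endogenous CD74/p8 NTF processing in mouse B cell line A20 measured by quantitative Western blot; IC50 derived.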

Gamma-secretase = assay: Inhibition of gamma-secretase (unknown origin) expressed in HEK293 cells cotransfected with Notch1-VP16-GAL4 fusion and Gal4 luciferase reporter plasmid incubated for 24 hrs by luciferase reporter gene assay luminescence assay; assay type: cell-based, Homo sapiens
[2] = target: T1, Signal peptide peptidase-like 2A; assay: Inhibition of mouse SPPL2a cotransfected with EGFP-NLP-fused TNFalpha (1 to 77 residues)-NTF incubated for 24 hrs by Hoechst staining based Cellomics ArrayScan analysis
[3] = target: T2, Signal peptide peptidase-like 2B (Homo sapiens, UniProt Q8TCT7); assay: Inhibition of SPPL2b in human U2OS cells cotransfected with EGFP-labeled TNFalpha (1 to 76 residues)-NTF incubated for 24 hrs by Hoechst staining based Cellomics ArrayScan analysis; assay type: cell-based
T2 sequence (Q8TCT7 whole entry): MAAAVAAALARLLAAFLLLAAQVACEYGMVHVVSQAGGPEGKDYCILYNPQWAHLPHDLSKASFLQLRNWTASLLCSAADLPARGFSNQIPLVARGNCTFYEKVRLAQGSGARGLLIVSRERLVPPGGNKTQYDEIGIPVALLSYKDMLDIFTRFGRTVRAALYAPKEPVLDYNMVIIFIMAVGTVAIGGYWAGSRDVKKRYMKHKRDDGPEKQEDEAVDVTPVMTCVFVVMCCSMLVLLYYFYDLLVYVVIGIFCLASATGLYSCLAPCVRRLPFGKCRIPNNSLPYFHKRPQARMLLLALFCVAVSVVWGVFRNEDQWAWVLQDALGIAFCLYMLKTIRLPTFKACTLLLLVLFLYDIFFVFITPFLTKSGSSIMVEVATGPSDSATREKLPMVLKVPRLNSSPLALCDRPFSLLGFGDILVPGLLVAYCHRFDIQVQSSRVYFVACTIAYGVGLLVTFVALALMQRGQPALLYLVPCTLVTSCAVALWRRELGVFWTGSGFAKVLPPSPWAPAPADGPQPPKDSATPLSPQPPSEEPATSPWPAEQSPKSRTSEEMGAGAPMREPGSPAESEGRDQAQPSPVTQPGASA

[4] = Half life in Balb/c mouse at 5 mg/kg, iv and 20 mg/kg, po by LC/MS/MS analysis; assay type: ADME, organism-based; settings: in vivo
Procedure, shortened: (§1)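 Balb/c mice dosed 5 mg/kg i.v. and 20 mg/kg p.o. in PEG300/D5W (3:1); plasma concentration profile taken as mean of three animals; PK parameters derived from these profiles.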

[5] = Volume of distribution in Balb/c mouse at 5 mg/kg, iv and 20 mg/kg, po by LC/MS/MS analysis; assay type: ADME, organism-based; settings: in vivo; procedure, shortened: as §1
[6] = Oral bioavailability in Balb/c mouse at 20 mg/kg by LC/MS/MS analysis; assay type: ADME, organism-based; settings: in vivo; procedure, shortened: as §1
[7] = Dose normalized AUC in Balb/c mouse at 20 mg/kg, po by LC/MS/MS analysis; assay type: ADME, organism-based; settings: in vivo; procedure, shortened: as §1
[8] = Total plasma concentration in mouse at 100 mg/kg, po measured after 4 hrs by LC/MS/MS analysis; assay type: ADME, organism-based
Procedure, shortened: (§2)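 Single oral dose of 10, 30 or 100 mg/kg in PEG300/D5W (3:1); total plasma and spleen concentrations measured at termination, 4 h post-dose; reported as means ± SEM.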

[9] = Total plasma concentration in mouse at 30 mg/kg, po measured after 4 hrs by LC/MS/MS analysis; assay type: ADME, organism-based; procedure, shortened: as §2
[10] = Total plasma concentration in mouse at 10 mg/kg, po measured after 4 hrs by LC/MS/MS analysis; assay type: ADME, organism-based; procedure, shortened: as §2
[11] = Drug uptake in mouse spleen at 100 mg/kg, po measured after 4 hrs by LC/MS/MS analysis; assay type: ADME, organism-based; settings: read-out: Drug uptake; procedure, shortened: as §2
[12] = Drug uptake in mouse spleen at 30 mg/kg, po measured after 4 hrs by LC/MS/MS analysis; assay type: ADME, organism-based; settings: read-out: Drug uptake; procedure, shortened: as §2
[13] = Drug uptake in mouse spleen at 10 mg/kg, po measured after 4 hrs by LC/MS/MS analysis; assay type: ADME, organism-based; settings: read-out: Drug uptake; procedure, shortened: as §2
[14] = target: T3, Signal peptide peptidase-like 2A (Mus musculus) (UniProt Q9JJF9); assay: Inhibition of SPPL2a in mouse whole blood assessed as […] in CD74/p8 NTF accumulation at 4 uM incubated for 5 hrs by flow cytometric analysis based assay; assay type: tissue-based
T3 sequence (whole entry): T1 sequence (Q9JJF9 whole entry)

CC(C)(C)c1ccc(S(=O)(=O)N(C[C@H](O)[C@@H](N)c2ccc(OC(F)(F)F)cc2)C2CCC2)cc1
IC50 [1]: 150 nM
IC50 (Gamma-secretase): 1300 nM
IC50 [2]: 5 nM
IC50 [3]: 270 nM
half-life [4]: 5 h
Vd [5]: 12.3 L/kg
bioavailability [6]: 35%
AUC/dose [7]: 282 nM·h
concentration at 4 h [8]: 1.17 µM
concentration at 4 h [9]: 0.25 µM
concentration at 4 h [10]: 0.12 µM
concentration at 4 h [11]: 53.3 µM
concentration at 4 h [12]: 12.7 µM
concentration at 4 h [13]: 6 µM
inhibition [14]: Active

From ChEMBL document CHEMBL4665664, “Discovery of Orally Active Hydroxyethylamine Based SPPL2a Inhibitors” (ACS Med Chem Lett, 2019)
